These results are taken from publication PMC3974318 (Memórias do Instituto Oswaldo Cruz, 2013).

Structures are written as SMILES. “Also recorded” adds a separate entry of the source.

The subject of one data set is Erythrocytes. The data set can be described thus: Cytotoxic activity: haemolysis of erythrocytes. In kind it is cell-based, Human. Conditions: for toxicity to mammalian erythrocytes (lysis), in words: 3 h, 37 °C. In a few lines: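 Blood from healthy human donors was defibrinated and washed in glycosylated saline. A 3% erythrocyte suspension in glycosylated saline was incubated with a range of test compound concentrations for 3 h at 37 °C. Supernatant absorbance at 550 nm was compared with 1% Triton X-100-treated wells to give percent haemolysis.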

Data set [1] deals with intracellular trypanosomes. The settings on record: ref Izumi et al. 2012; cited from earlier work.
A further data set has as its system T. cruzi epimastigotes. The settings on record: extracellular replicative form; ref Izumi et al. (2012); cited from earlier work.
The test system of data set [2] is promastigote forms of Leishmania amazonensis. Kind of data set: Ultrastructural analysis by SEM and TEM. The class given is cell-based. Conditions: 2.5 µg/mL, 72 h.
Data set [3] concerns axenic amastigote forms of L. amazonensis. The data set can be described thus: Mitochondrial membrane potential by rhodamine 123, flow cytometry. The class given is cell-based, Leishmania amazonensis. The settings on record: 3 h, 32 °C, untreated cells 93.7%.
Data set [4] concerns axenic amastigotes of Leishmania amazonensis. The data set can be described thus: Cell viability by propidium iodide staining, flow cytometry. In kind it is cell-based. (Flow cytometry measures light scatter and fluorescence of single cells or particles in a stream.)
Where [5] appears, read: 100 µg/mL, 3 h, 32 °C, negative control 11.4%.

`C=C1CC[C@@H]2[C@](C)(CCC[C@@]2(C)C(=O)O)[C@H]1CCc1ccoc1` [Polyaltic acid, 15,16-epoxylabda-8(20),13(16),14-trien-19-oic acid]: the “toxicity to mammalian erythrocytes (lysis), in words” value (shortened to “toxicity to mammalian erythrocytes”) in the data set with Erythrocytes is on record as “did not cause lysis except at the maximum concentration tested; also recorded: no toxicity was observed, except at the maximum concentration tested”.
Consider `C=C1CC[C@H]2C(C)(C)[C@@H](O)CC[C@]2(C)[C@H]1CC/C(C)=C/C(=O)O` [Hydroxycopalic acid, 3β-hydroxylabda-8(20),13-dien-15-oic acid], for which the “inhibition of 50% against intracellular trypanosomes” value in data set [1] was 0.6 µg/mL. For the same compound, in the data set with Erythrocytes, the “toxicity to mammalian erythrocytes” value was “more toxic”. Also, the “ultrastructural changes in epimastigotes” value with T. cruzi epimastigotes is “organelle disorganisation and membranous vacuole formation”. In addition, in data set [2], the “ultrastructural changes (TEM)” value was “swollen mitochondria with the appearance of concentric membrane structures inside the organelle”.
On to `C=C1CC[C@@H]2C(C)(C)CCC[C@@]2(C)[C@@H]1CC/C(C)=C/C(=O)OC` [Methyl copalate, methyl labd-8(20),13-dien-15-oate], for which the “inhibition of 50% against intracellular trypanosomes” value in data set [1] was 0.8 µg/mL.
With `C=C1CC[C@@H]2[C@](C)(CCC[C@@]2(C)C(=O)O)[C@H]1CC[C@H](C)CC(=O)O` [Pinifolic acid, labd-8(20)-ene-15,18-dioic acid], the “toxicity to mammalian erythrocytes” value in the data set on Erythrocytes is on record as “did not cause lysis except at the maximum concentration tested”; in the data set with Erythrocytes (listed as pinifolic acid), “no toxicity was observed, except at the maximum concentration tested”. Moreover, the “Rh123 upper right gated population percentage” value in data set [3] (100 µg/mL) is reported as 32.4%. For the same compound, in data set [4] (setting [5]), the “PI-positive events, upper left quadrant gated percentage” value worked out at 68.4%.
As for `C[C@@H]1[C@H](O)[C@@H](C)/C=C/C=C/C=C/C=C/C=C/C=C/C=C/[C@H](O[C@@H]2O[C@H](C)[C@@H](O)[C@H](N)[C@@H]2O)C[C@@H]2O[C@](O)(C[C@@H](O)C[C@@H](O)[C@H](O)CC[C@@H](O)C[C@@H](O)CC(=O)O[C@H]1C)C[C@H](O)[C@H]2C(=O)O` [Amphotericin B, reference compound], in data set [4] (positive control, concentration not given), the “PI-positive events, upper left quadrant gated percentage” value amounted to 75.9%.
On to `C=C1CC[C@@H]2[C@](C)(CCC[C@]2(C)C(=O)O)[C@H]1CC/C(C)=C/C(=O)O` [Agathic acid, labd-8(20)-13-dien-15,19-dioic acid], for which the “Rh123 upper right gated population percentage” value in data set [3] (100 µg/mL) was found to be 27.5%. Further, in data set [4] (setting [5]), the “PI-positive events, upper left quadrant gated percentage” value was 63.4%.
For `C=C1C[C@@]23CC[C@H]4[C@@](C)(CCC[C@@]4(C)C(=O)O)[C@@H]2CC[C@@H]1C3` [Kaurenoic acid, kaur-16-ene-18-oic acid], in the data set on Erythrocytes, the “toxicity to mammalian erythrocytes” value is on record as “more toxic”. For the same compound, the “selectivity index (SI)” value in the data set with Erythrocytes (figures fit CC50/IC50 promastigote) is 5. Besides, the “Rh123 upper right gated population percentage” value in data set [3] (100 µg/mL) stood at 24.4%. Moreover, the “PI-positive events, upper left quadrant gated percentage” value in data set [4] (setting [5]) was 60.8%.
In the case of `N#CC(C#N)=NNc1cccc(Cl)c1` [CCCP, carbonyl cyanide m-chlorophenylhydrazone, reference compound], the “Rh123 upper right gated population percentage” value in data set [3] (200 µM) is recorded as 53.1%.
